Measured values taken from ChEMBL document CHEMBL3525985, “Regiospecificity and stereospecificity of human UDP-glucuronosyltransferases in the glucuronidation of estriol, 16-epiestriol, 17-epiestriol, and 13-epiestradiol” (Drug Metab Dispos, 2013).

Columns and labels:
Assay type in all cases: ADME
[1] = Drug metabolism in human intestine microsomes assessed as 17-epiestriol-16-glucuronide formation after 15 to 60 mins by Michaelis-Menten equation analysis in presence of UDPGA
Method in brief: (§1)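 Pooled human intestine microsomes (6 donors), 0.5 or 10 µg, with alamethicin at 5% of total protein. Incubated with 50 mM phosphate pH 7.4, 10 mM MgCl₂, 5 mM UDPGA and 10% DMSO for 15–60 min at 37°C. Each glucuronide regioisomer quantified by HPLC, in triplicate, with substrate consumption at or below 10%.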

[2] = target: T1, UDP-glucuronosyltransferase 1A1 (Homo sapiens, UniProt P22309); experiment: Drug metabolism assessed as recombinant human C-terminal His-tagged UGT1A1-mediated 17-epiestriol-3-glucuronide formation at 200 uM after 15 to 60 mins by HPLC analysis in presence of UDPGA; conditions: recombinant enzyme
T1 sequence (P22309 whole entry): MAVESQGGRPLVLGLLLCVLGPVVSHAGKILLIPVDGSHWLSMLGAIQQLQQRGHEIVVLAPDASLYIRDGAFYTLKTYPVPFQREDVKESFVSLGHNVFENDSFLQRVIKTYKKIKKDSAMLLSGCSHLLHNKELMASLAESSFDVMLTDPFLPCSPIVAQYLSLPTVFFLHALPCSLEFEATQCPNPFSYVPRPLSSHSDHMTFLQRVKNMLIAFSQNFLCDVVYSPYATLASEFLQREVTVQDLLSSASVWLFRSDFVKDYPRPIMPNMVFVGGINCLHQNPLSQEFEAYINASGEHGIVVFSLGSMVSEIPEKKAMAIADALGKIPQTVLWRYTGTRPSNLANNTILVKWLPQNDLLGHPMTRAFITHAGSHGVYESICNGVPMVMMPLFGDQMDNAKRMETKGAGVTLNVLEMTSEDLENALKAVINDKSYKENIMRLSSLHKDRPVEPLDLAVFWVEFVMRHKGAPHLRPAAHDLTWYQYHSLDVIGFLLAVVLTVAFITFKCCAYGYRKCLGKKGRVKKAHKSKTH
Method in brief: (§2)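 Screening at a single substrate concentration of 200 μM, in triplicate. The reaction used 5 or 50 µg of UGT-enriched insect cell membranes in 50 mM phosphate pH 7.4 with 10 mM MgCl₂ and 5 mM UDPGA, 10% final DMSO. Incubation was 15–60 min at 37°C. Perchloric acid stopped the reaction and supernatants were analysed by HPLC. Controls lacked UDPGA. Rates were normalized to relative UGT expression level.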

[3] = target: T2, UDP-glucuronosyltransferase 1A10 (Homo sapiens, UniProt Q9HAW8); experiment: Drug metabolism assessed as recombinant human C-terminal His-tagged UGT1A10-mediated 17-epiestriol-3-glucuronide formation at 200 uM after 15 to 60 mins by HPLC analysis in presence of UDPGA; conditions: recombinant enzyme; method in brief: as §2
T2 sequence (Q9HAW8 whole entry): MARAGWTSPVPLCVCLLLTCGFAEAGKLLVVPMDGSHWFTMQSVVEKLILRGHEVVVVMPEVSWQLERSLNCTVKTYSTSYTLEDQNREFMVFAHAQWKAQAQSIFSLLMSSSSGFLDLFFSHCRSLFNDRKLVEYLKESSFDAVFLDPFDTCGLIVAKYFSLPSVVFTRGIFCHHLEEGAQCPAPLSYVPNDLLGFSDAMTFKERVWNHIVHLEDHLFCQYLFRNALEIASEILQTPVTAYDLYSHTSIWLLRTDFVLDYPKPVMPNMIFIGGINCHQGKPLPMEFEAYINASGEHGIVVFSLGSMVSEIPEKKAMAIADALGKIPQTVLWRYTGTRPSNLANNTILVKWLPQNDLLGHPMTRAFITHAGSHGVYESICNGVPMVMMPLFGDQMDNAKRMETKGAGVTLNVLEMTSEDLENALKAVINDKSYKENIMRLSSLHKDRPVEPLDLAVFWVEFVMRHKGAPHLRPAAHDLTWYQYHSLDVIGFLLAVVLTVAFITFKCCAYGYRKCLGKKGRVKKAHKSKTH

[4] = target: T3, UDP-glucuronosyltransferase 2B4 (Homo sapiens, UniProt P06133); experiment: Drug metabolism assessed as recombinant human C-terminal His-tagged UGT2B4-mediated 17-epiestriol-17-glucuronide formation at 200 uM after 15 to 60 mins by HPLC analysis in presence of UDPGA; conditions: recombinant enzyme; method in brief: as §2
T3 sequence (P06133 whole entry): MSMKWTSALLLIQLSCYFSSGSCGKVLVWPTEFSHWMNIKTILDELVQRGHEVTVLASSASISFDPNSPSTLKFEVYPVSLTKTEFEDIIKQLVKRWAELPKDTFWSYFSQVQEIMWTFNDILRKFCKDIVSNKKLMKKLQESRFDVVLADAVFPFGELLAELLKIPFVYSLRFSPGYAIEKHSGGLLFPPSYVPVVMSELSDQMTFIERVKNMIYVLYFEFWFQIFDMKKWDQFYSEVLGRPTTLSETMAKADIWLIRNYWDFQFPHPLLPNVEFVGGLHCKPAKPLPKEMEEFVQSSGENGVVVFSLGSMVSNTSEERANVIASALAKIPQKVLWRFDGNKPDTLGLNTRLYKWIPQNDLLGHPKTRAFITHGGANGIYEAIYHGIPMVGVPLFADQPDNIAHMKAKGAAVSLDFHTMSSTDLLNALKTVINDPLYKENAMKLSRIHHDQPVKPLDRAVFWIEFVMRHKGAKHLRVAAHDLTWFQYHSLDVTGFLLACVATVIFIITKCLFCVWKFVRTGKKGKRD

[5] = target: T4, UDP-glucuronosyltransferase 2B7 (Homo sapiens, UniProt P16662); experiment: Drug metabolism assessed as recombinant human C-terminal His-tagged UGT2B7-mediated 16-epiestriol-16-glucuronide formation at 5 mg after 5 hrs by NMR spectroscopic analysis in presence of UDPGA
T4 sequence (P16662 whole entry): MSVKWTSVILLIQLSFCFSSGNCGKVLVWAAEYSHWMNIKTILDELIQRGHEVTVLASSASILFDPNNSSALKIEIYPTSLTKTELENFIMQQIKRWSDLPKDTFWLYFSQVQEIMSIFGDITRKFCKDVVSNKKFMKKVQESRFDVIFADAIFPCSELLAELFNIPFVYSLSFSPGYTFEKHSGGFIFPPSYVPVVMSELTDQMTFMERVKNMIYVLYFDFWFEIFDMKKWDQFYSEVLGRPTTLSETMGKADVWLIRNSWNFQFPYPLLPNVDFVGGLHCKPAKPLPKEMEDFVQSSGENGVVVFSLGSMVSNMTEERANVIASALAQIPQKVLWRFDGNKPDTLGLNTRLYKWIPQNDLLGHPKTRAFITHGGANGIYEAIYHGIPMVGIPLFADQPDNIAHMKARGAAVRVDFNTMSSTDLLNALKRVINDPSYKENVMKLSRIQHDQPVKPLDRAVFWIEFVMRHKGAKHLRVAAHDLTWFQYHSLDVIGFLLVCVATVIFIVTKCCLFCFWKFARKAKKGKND

[6] = target: T1, UDP-glucuronosyltransferase 1A1; experiment: Drug metabolism assessed as recombinant human C-terminal His-tagged UGT1A1-mediated estradiol-3-glucuronide formation at 200 uM after 15 to 60 mins by HPLC analysis in presence of UDPGA; conditions: recombinant enzyme; method in brief: as §2
[7] = Drug metabolism in human intestine microsomes assessed as estriol-16-glucuronide formation after 15 to 60 mins by Michaelis-Menten equation analysis in presence of UDPGA; method in brief: as §1

C[C@]12CC[C@@H]3c4ccc(O)cc4CC[C@H]3[C@@H]1C[C@@H](O)[C@H]2O
Km [1]: 820 µM
Vmax [1]: 266 pmol/min/mg
Drug metabolism [2]: metabolite_detected
Drug metabolism [3]: metabolite_detected
Drug metabolism [4]: metabolite_detected

C[C@]12CC[C@@H]3c4ccc(O)cc4CC[C@H]3[C@@H]1C[C@H](O)[C@@H]2O [EPIESTRIOL]
Drug metabolism [5]: metabolite_detected

C[C@]12CC[C@@H]3c4ccc(O)cc4CC[C@H]3[C@@H]1CC[C@@H]2O [ESTRADIOL]
Drug metabolism [6]: metabolite_detected

C[C@]12CC[C@@H]3c4ccc(O)cc4CC[C@H]3[C@@H]1C[C@@H](O)[C@@H]2O [ESTRIOL]
Km [7]: 5.1 µM
Vmax [7]: 953 pmol/min/mg
